Assay outcomes (PubChem)
Shown are actives, neighbours in structure and some others; about 3.5% of the full set was active somewhere.
MrgX1 antagonist: antagonists of human MrgX1 receptor, primary screen, HEK293 cells, Fluo-4 calcium flux; AID 588676, 2011; BAM8-22 antagonism; stronger effect = lower value; Mas-related G-protein coupled receptor member X1 (Homo sapiens), Q96LB2; 310,000 compounds, 1.3% hits; B-score at 10 µM;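 active = calcium-response B-score plate-corrected more than 3 library SD below zero, starting fluorescence within 5 deviations, no agonist response on first addition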;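 also: peak minus trough fluorescence over baseline after final BAM8-22 challenge near maximal dose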
Target sequence (Q96LB2 whole entry, looked up): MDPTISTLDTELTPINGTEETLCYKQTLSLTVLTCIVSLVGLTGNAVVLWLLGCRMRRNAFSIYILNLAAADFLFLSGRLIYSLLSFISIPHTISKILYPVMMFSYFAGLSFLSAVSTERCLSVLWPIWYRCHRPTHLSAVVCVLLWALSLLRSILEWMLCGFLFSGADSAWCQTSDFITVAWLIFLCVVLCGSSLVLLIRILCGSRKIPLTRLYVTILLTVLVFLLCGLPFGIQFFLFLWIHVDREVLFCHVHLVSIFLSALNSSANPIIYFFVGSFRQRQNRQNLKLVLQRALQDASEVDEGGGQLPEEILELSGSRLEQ
RGS4 pot: RGS4 potentiators or activators, primary screen, cell-based, HEK293 M3R inducible RGS4, calcium flux. carbachol calcium flux Fluo4; stronger effect = lower value. 310,000 compounds, 0.92% hits. AID 463111, 2010. B-score at 10 µM;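 active = B-score of the integrated calcium signal more than 4 SD below the library mean, with starting fluorescence not abnormally high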;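 also: negative B-score means reduced calcium response which marks RGS4 activation or potentiation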
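test system = M3R-expressing HEK293 line, RGS4 induced by doxycycline | probe or stimulus = carbachol at ECmax as muscarinic agonist stimulus | timing = dye loading 30 min 37 °C, buffer rest 30 min RT | signal = calcium dye Fluo4 fluorescence | evaluation = B score from integrated fluorescence ratio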
MrgX1 ag: agonists of human MrgX1 receptor, primary screen, HEK293 cells, Fluo-4 calcium flux; Fluo-4 calcium fluorescence, agonist mode; stronger effect = higher value; B-score at 10 µM; 310,000 compounds, 0.44% hits; AID 588627, 2011;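 active = calcium response B-score plate-corrected fluorescence ratio at least 3 library SD, with starting fluorescence B-score inside 5 SD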
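Material: MrgX1-expressing HEK293 cells / Dosing: compound as first of three additions / Incubation: overnight seeding, then 1 h dark dye loading / Signal: Fluo-4 NW calcium fluorescence / Evaluation: B-scored fluorescence response ratio / Benchmarks: positive and negative control wells on each plate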
MrgX1 allo act: positive allosteric modulators of MrgX1, primary screen, HEK293 cells, Fluo-4 calcium flux; FDSS; stronger effect = higher value; AID 588675, 2011; 310,000 compounds, 0.63% hits; B-score at 10 µM;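 active = plate-corrected calcium response at least 3 library SD above typical, normal starting fluorescence, not activating the receptor alone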;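 also: compound read alongside a low EC10 to EC30 dose of BAM8-22 agonist; peak minus trough fluorescence over baseline measured at the second addition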
RGS4 block: RGS4 inhibitors, primary screen, cell-based, HEK293 M3R inducible RGS4, calcium flux. Fluo-4 calcium flux; stronger effect = higher value; triggered by carbachol at its EC20. B-score at 10 µM. 310,000 compounds, 0.45% hits;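 active = B-score, a plate-corrected calcium signal, over three deviations above library mean, with baseline fluorescence within five deviations of library mean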;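 also: RGS4 expression induced by doxycycline in cells with stable M3 receptor; B-score is computed from the integrated fluorescence ratio over baseline after carbachol; higher B-score means a larger calcium signal and so more RGS4 inhibition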
Target sequence (P49798 whole entry, looked up): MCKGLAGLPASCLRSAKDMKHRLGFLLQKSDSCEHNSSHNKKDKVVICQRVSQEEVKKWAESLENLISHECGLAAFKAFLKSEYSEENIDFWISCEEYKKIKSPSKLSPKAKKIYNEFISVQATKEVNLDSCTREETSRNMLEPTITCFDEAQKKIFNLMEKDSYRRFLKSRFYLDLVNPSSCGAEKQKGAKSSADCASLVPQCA
RGS4 inh valid: enhanced carbachol calcium response, M3R/RGS4 cells, RGS4 inhibitor project, cell-based, validation screen, HEK293 M3R/RGS4, calcium flux | shares compounds with RGS4 block | carbachol calcium Fluo-4 fluorescence; carbachol added at its EC20; 0 = buffer wells, 100 = carbachol control | calcium response, % at 10 µM | 1,700 compounds, 65% hits | AID 492999, 2010;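 active = duplicate-averaged calcium response above the buffer-only control mean plus 5 SD of those controls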;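 also: integrated fluorescence ratio F max minus min over baseline F0; higher response in RGS4-induced cells means RGS4 inhibition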
RGS4 uninduced: carbachol calcium response in non-induced M3R cells, confirmation, counter-screen for RGS4 inhibitor project, cell-based, HEK293 M3R; shares compounds with RGS4 block; 1,900 compounds, 20% hits; carbachol calcium Fluo-4; submaximal (EC20) carbachol stimulus; buffer wells 0%, carbachol control wells 100%; activity (percent), % at 10 µM; AID 493000, 2010; call rule not given here;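 also: RGS4 induction absent so cells express M3R without RGS4; higher means more calcium signal and flags a non-specific hit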
M3R basal Ca ctr: second counter-screen for RGS4 inhibitors: non-induced cells without carbachol; shares compounds with RGS4 block; HEK293 M3R/RGS4 non-induced, Fluo-4 calcium, no carbachol; normalised: buffer wells 0%, carbachol wells 100%; calcium response (agonist-mode artifact), % at 10 µM; 1,900 compounds, 22% hits; AID 493001;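 active = duplicate-averaged calcium rise in uninduced cells above buffer wells' mean plus 5 SD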
Numbers without * were called inactive; i = inactive; x = no result given.

SMILES | MrgX1 antagonist | RGS4 pot | MrgX1 ag | MrgX1 allo act | RGS4 block | RGS4 inh valid | RGS4 uninduced | M3R basal Ca ctr
O=C(NCC(c1cccnc1)N1CCN(c2ccc(F)cc2)CC1)c1ccccc1 (stereo not drawn) | i | i | i | i | i | x | x | x
COc1ccc(-c2oc(NC(=O)CCl)c(C#N)c2-c2ccc(OC)cc2)cc1 | i | i | i | i | 11.1* | 58.5%* | i | i
NC(=O)CC(NC(=O)Cc1ccc(Br)cc1)c1ccc(NC2CCC2)c([N+](=O)[O-])c1 (stereo not drawn) | i | i | i | i | i | x | i | i
O=C(CNc1cccc(S(=O)(=O)N2CCOCC2)c1)Nc1cccc(Br)c1 | i | i | i | i | i | x | x | x
O=C(O)C1CCCCC1C(=O)NCCc1ccc(F)cc1 (stereo not drawn) | i | i | i | i | i | x | x | x
Cc1cc(=O)oc2c3c(cc(OCC(=O)N[C@@H](CC(C)C)C(=O)O)c12)OC(C)(C)CC3 | i | i | i | i | i | i | i | i
Cc1noc(NS(=O)(=O)c2ccc(N/C=C\C(=O)c3ccc(Br)cc3)cc2)c1C | i | i | i | i | 6.7* | 14.0%* | i | i
Cc1ccc(CNC(=O)Cc2ccc(Br)cc2)cc1 | i | i | i | i | i | x | x | x
CCOC(=O)c1oc2ccccc2c1COC(=O)CNC(=O)c1ccc(C)cc1 | i | i | i | i | i | x | x | x
N#C/C(=C\c1ccc(Cl)c([N+](=O)[O-])c1)c1ccccn1 | i | i | i | i | 9.01* | 16.5%* | i | i
O=c1oc2ccccc2cc1-c1cn2cccnc2n1 | i | i | i | i | i | x | x | x
CCOc1ccc2nc(Cl)c(/C=C/C(=O)c3ccco3)cc2c1 | i | i | i | i | 9.51* | i | 40.5%* | i
CC(OC(=O)/C=C/c1ccc2ccccc2n1)C(=O)NCc1ccccc1 (stereo not drawn) | i | i | i | i | i | x | x | x
O=C1c2ccccc2-c2c1cccc2C(=O)N1CCCCC1 | i | i | i | i | i | x | x | x
COc1cc(NS(=O)(=O)c2ccc(Nc3nc(-c4cccc([N+](=O)[O-])c4)cs3)cc2)nc(OC)n1 | i | i | i | i | i | x | 29.5%* | i
COc1ccc(CCCC(=O)N/N=C/c2ccccc2OC)cc1 | i | i | i | i | i | x | x | x
CCOc1ccc(C(=O)Nc2nnc(SCC(=O)NCC3CCCO3)s2)cc1OCC (stereo not drawn) | i | i | i | i | i | x | x | x
COc1cc(C2(c3ccc(O)c(OC)c3)C(=O)N(C)c3ccc(Br)cc32)ccc1O | i | i | i | i | 5.71* | 12.0%* | i | i
Cc1cc(C)cc(NC2=NCC(=O)N2Cc2ccccc2)c1 | i | i | i | i | 5.35* | i | i | i
N#C/C(=C\c1cccs1)C(=O)c1ccccc1Cl | i | i | i | i | 17.6* | 56.0%* | i | 8.5%*
COc1ccc(N/C=C2\CCOC2=O)cc1 | i | i | i | i | i | x | x | x
CCc1ccc(OCC(=O)O/N=C(\N)c2ccncc2)c(Br)c1 | i | i | i | i | i | x | x | x
Cc1cccc(NC(=S)NNC(=O)c2csc3c2CCC(C)C3)c1 (stereo not drawn) | i | i | i | i | 6.13* | 16.0%* | i | i
O=C(CSc1nnc(NC(=O)C2CC2)s1)NCc1ccc(F)cc1 | i | i | i | i | i | x | x | x
N#CC1=C(N)N2C(=C(C#N)C1c1ccccc1)Sc1ccccc12 (stereo not drawn) | i | i | i | i | i | x | x | x
SMILES | MrgX1 antagonist | RGS4 pot | MrgX1 ag | MrgX1 allo act | RGS4 block | RGS4 inh valid | RGS4 uninduced | M3R basal Ca ctr
CCN(Cc1ccccc1)C(=O)c1cccc(S(=O)(=O)N2CCN(Cc3ccccc3)CC2)c1 | i | i | i | i | i | x | x | x
O=C(Nc1nnc(-c2ccc3c(c2)OCCO3)o1)C1CCCCC1 | i | i | i | i | 8.41* | 7.0%* | i | i
COc1ccc(-c2nn(-c3ccccc3)cc2/C=C(\CC(=O)O)c2nc3ccccc3s2)cc1OC | i | i | i | i | 6.2* | 7.5%* | i | i
COc1cc(C(=O)NNC2=NC(C)(C)Cc3cc(C)c(C)cc32)cc(OC)c1OC | i | i | i | i | i | x | x | x
O=C(CCC(=O)OCc1cccc([N+](=O)[O-])c1)Nc1ccccc1Cl | i | i | i | i | i | x | x | x
COc1ccc(NS(=O)(=O)c2cc(NC(=O)/C=C/c3ccccc3OC)ccc2N2CCCCC2)cc1 | i | i | i | i | i | x | x | x
C/C(=N/NS(=O)(=O)c1cccc([N+](=O)[O-])c1)c1ccncc1 | i | i | i | i | i | x | x | x
Cc1cc(C)n(CCC(=O)Nc2ccc(-c3ccno3)cc2)n1 | i | i | i | i | i | x | x | x
O=C1NN(c2ccccc2)C(=O)/C1=C\c1ccc2c(c1)OCO2 | i | i | i | i | 7.68* | i | i | i
CC(C)c1ccc(NC(=O)CCCN2C(=S)NC(C)(C)CC2C)cc1 (stereo not drawn) | i | i | i | i | i | x | x | x
COCCNC(=S)N(CCO)Cc1cc2cc3c(cc2[nH]c1=O)OCO3 | i | i | i | i | i | i | i | i
Cc1ccc(C=Nc2ccc(N(C)C)cc2)o1 | i | i | i | i | 5.31* | 10.5%* | i | i
